Results taken from ChEMBL document CHEMBL2417412, “Design, synthesis, and structure-activity relationships of dihydrofuran-2-one and dihydropyrrol-2-one derivatives as novel benzoxazin-3-one-based mineralocorticoid receptor antagonists” (Bioorg Med Chem, 2013).

What was measured:
[1] = biological target: T1, Mineralocorticoid receptor (Homo sapiens, UniProt P08235); assay: Displacement of [3H]-Aldosterone from human MR expressed in 293 cells after 16 hrs by scintillation counting; assay type: cell-based, HEK293
T1 sequence (P08235 whole entry): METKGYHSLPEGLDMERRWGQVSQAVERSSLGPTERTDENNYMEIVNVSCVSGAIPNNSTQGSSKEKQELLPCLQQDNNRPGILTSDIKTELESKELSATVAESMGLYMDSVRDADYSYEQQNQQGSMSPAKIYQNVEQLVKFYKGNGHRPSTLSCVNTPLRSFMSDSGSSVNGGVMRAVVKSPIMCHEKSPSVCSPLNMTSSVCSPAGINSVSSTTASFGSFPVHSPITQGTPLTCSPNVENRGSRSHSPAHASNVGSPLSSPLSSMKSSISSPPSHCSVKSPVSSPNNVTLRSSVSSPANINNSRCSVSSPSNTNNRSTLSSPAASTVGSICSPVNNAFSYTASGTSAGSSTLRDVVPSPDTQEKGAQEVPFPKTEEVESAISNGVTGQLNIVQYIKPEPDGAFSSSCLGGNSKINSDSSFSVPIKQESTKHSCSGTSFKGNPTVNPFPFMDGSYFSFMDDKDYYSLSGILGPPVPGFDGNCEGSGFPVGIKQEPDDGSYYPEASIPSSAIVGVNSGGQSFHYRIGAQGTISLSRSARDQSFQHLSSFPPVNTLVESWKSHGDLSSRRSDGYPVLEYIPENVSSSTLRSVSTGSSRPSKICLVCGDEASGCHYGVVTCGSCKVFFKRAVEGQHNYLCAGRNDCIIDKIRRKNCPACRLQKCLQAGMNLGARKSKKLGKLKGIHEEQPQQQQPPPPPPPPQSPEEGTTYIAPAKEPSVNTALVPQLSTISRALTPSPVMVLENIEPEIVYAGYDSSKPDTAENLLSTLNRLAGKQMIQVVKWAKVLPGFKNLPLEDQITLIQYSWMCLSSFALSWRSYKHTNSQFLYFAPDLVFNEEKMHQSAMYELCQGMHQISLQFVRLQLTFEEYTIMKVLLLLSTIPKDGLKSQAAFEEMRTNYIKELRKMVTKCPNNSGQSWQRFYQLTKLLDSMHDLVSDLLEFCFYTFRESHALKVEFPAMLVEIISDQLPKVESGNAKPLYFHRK
Procedure, shortened: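 Cytosolic protein (0.75-1.5 mg/mL) from FreeStyle 293 cells transiently transfected with human MR was incubated for 16 h at 4 °C with 10 nM [3H]-aldosterone and serially diluted compound in TEGM buffer (Tris pH 7.2, EDTA, glycerol, DTT, molybdate, protease inhibitors). Free ligand was removed with dextran/gelatin-coated charcoal and the supernatant counted. Nonspecific binding used 100 µM cold aldosterone. Duplicates; IC50 from curve fit.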

[2] = biological target: T2, Progesterone receptor (Homo sapiens, UniProt P06401); assay: Displacement of [3H]-Progesterone from human PR expressed in 293 cells after 16 hrs by scintillation counting; assay type: cell-based, HEK293
T2 sequence (P06401 whole entry): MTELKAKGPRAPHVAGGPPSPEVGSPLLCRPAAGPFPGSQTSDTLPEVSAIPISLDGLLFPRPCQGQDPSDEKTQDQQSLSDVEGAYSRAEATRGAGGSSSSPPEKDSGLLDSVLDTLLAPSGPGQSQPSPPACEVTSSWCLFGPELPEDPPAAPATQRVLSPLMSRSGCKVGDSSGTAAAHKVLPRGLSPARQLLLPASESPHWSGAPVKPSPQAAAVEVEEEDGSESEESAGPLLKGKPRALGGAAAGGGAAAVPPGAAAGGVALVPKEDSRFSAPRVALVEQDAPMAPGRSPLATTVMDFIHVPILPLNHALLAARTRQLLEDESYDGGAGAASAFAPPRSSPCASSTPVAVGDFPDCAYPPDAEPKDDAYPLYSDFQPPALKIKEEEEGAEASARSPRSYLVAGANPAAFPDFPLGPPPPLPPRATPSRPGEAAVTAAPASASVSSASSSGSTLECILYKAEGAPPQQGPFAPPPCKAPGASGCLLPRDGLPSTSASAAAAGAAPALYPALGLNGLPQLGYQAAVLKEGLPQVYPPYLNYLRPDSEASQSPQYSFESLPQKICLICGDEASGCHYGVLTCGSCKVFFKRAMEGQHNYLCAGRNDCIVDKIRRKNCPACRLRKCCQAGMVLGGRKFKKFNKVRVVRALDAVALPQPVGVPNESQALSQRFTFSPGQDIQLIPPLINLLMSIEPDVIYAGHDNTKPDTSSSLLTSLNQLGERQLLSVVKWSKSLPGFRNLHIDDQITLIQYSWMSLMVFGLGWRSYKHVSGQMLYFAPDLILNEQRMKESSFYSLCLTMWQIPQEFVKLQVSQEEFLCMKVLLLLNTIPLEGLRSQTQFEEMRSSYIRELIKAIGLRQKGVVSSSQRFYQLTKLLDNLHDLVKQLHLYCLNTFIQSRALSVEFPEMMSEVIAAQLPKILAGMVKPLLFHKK
Procedure, shortened: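 The PR assay ran like the MR cytosolic binding assay from transfected 293 cells, with 5 nM [3H]-progesterone as ligand. Incubation was 16 h at 4 °C in TEGM buffer pH 7.2, followed by dextran/gelatin-charcoal removal of free label and scintillation counting of the supernatant. Concentrations were run in duplicate; IC50 taken as the mean of duplicate experiments from concentration-response curves.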

[3] = biological target: T3, Glucocorticoid receptor (Homo sapiens, UniProt P04150); assay: Displacement of [3H]-Dexamethasone human GR expressed in 293 cells after 16 hrs by scintillation counting; assay type: cell-based, HEK293
T3 sequence (P04150 whole entry): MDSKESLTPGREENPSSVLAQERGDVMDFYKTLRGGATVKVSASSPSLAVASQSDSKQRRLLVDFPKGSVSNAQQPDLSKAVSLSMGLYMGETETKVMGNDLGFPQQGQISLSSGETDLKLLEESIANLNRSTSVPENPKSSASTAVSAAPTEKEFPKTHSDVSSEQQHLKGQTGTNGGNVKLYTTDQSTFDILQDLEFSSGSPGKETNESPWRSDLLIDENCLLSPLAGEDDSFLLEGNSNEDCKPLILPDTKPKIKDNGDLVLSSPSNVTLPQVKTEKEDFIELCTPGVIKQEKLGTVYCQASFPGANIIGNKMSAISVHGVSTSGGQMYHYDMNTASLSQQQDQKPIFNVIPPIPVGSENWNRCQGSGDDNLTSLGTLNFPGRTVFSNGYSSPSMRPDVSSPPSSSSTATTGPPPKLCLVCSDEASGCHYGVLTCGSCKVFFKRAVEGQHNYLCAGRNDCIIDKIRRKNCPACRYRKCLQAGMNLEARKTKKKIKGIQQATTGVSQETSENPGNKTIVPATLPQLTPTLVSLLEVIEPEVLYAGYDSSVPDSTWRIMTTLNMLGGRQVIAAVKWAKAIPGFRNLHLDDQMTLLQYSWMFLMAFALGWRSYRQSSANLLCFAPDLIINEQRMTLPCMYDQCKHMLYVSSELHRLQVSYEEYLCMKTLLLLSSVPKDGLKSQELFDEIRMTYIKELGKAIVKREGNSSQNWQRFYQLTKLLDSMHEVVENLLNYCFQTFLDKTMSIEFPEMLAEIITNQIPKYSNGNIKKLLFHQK
Procedure, shortened: (§1)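 These followed the MR cytosolic binding protocol (transfected 293 cells, TEGM buffer pH 7.2, 16 h at 4 °C, charcoal separation, scintillation counting of supernatant). The ligand was [3H]-dexamethasone for GR and [3H]-testosterone for AR. Concentrations were run in duplicate; IC50 taken as the mean of duplicate experiments from concentration-response curves.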

[4] = biological target: T4, Androgen receptor (Homo sapiens, UniProt P10275); assay: Displacement of [3H]-Testosterone from human AR expressed in 293 cells after 16 hrs by scintillation counting; assay type: cell-based, HEK293; procedure, shortened: as §1
T4 sequence (P10275 whole entry): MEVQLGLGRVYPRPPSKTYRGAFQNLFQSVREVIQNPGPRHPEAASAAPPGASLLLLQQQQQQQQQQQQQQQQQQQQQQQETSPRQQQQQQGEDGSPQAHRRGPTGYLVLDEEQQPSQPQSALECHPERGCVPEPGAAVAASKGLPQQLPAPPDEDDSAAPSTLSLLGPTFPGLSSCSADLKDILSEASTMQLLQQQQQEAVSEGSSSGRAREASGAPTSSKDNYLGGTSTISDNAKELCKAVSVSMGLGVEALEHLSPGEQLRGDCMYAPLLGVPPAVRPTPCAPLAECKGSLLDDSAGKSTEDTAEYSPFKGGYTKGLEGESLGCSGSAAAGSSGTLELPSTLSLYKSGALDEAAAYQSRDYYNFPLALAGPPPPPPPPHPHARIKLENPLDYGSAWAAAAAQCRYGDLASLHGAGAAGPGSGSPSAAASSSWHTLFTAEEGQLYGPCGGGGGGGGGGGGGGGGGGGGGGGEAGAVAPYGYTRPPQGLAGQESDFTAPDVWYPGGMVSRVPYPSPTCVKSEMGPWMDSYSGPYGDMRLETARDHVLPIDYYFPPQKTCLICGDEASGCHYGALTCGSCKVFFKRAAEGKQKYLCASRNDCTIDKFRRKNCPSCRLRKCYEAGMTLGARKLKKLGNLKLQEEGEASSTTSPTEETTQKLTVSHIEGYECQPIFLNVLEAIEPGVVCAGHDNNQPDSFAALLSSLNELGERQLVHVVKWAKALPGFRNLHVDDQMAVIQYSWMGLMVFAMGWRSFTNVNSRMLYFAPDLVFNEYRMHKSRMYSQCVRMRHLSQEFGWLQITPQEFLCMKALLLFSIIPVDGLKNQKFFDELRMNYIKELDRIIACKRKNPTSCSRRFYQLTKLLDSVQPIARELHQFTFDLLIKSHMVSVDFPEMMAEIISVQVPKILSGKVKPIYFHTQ

[5] = system: HEK293; assay: Selectivity ratio of IC50 for human AR expressed in 293 cells to IC50 for human MR expressed in 293 cells; assay type: cell-based
[6] = system: HEK293; assay: Selectivity ratio of IC50 for human GR expressed in 293 cells to IC50 for human MR expressed in 293 cells; assay type: cell-based
[7] = biological target: T1, Mineralocorticoid receptor; assay: Antagonist activity at MR (unknown origin) expressed in COS1 cells after 1 day by luciferase reporter gene assay; assay type: cell-based, COS-1
Procedure, shortened: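 Human MR plasmid, MMTV-luciferase reporter and pRL-TK were lipofected into COS-1 cells, which were cultured for 1 day. Cells were then reseeded in low-glucose D-MEM with 0.1% BSA. Serial compound concentrations were added with 1 nM aldosterone (final) for 1 day at 37 °C in 5% CO2. Luciferase was read, and IC50 came from a sigmoidal fit.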

[8] = system: HEK293; assay: Selectivity ratio of IC50 for human PR expressed in 293 cells to IC50 for human MR expressed in 293 cells; assay type: cell-based

SMILES | IC50 [1] | IC50 [2] | IC50 [3] | IC50 [4] | IC50 [7] | Ratio IC50 [5] | Ratio IC50 [6] | Ratio IC50 [8]
CC1NC(=O)C(c2ccc(F)cc2)=C1c1ccc2c(c1)NC(=O)CO2 (configuration not stated) | 94 nM | 5600 nM | 9100 nM | > 10000 nM |  |  |  | 
CC1NC(=O)C(c2ccc(F)cc2)=C1c1cc(F)c2c(c1)NC(=O)CO2 (configuration not stated) | 92 nM | 3200 nM | 5000 nM | > 10000 nM |  |  |  | 
Cc1cc(C2=C(c3ccc(F)cc3)C(=O)NC2C)cc2c1OCC(=O)N2 (configuration not stated) | 43 nM | > 10000 nM | 4900 nM | > 10000 nM | 83 nM | > 200 | 100 | > 200
O=C1COc2ccc(C3=C(c4ccc(F)cc4F)C(=O)OC3)cc2N1 |  | 4600 nM | > 10000 nM | > 10000 nM |  |  |  | 
CC1C(c2ccc3c(c2)NC(=O)CO3)=C(c2ccc(F)cc2)C(=O)N1CCO (configuration not stated) | 1600 nM | > 10000 nM | > 10000 nM | > 10000 nM |  |  |  | 
CC1(F)OC(=O)C(c2ccc(F)cc2)=C1c1ccc2c(c1)NC(=O)CO2 (configuration not stated) | 550 nM | 5000 nM | > 10000 nM | > 10000 nM |  |  |  | 
O=C1COc2ccc(C3=C(c4ccc(F)cc4)C(=O)OC3)cc2N1 | 500 nM | > 10000 nM | > 10000 nM | > 10000 nM |  |  |  | 

Compounds with a lower IC50 [2], results first:

IC50 [1] | IC50 [2] | IC50 [3] | IC50 [4] | IC50 [7] | SMILES | Ratio IC50 [5] | Ratio IC50 [6] | Ratio IC50 [8]
1200 nM | 2200 nM | 2000 nM | > 10000 nM |  | CCC1OC(=O)C(c2ccc(F)cc2)=C1c1ccc2c(c1)NC(=O)CO2 (configuration not stated) |  |  | 
750 nM | 1800 nM | > 10000 nM | > 10000 nM |  | Cc1cc(F)ccc1C1=C(c2ccc3c(c2)NC(=O)CO3)COC1=O |  |  | 
23 nM | 1600 nM | 1100 nM | > 10000 nM |  | CC1NC(=O)C(c2ccc(F)cc2)=C1c1cc(Cl)c2c(c1)NC(=O)CO2 (configuration not stated) |  |  | 
1200 nM | 1000 nM | 4700 nM | > 10000 nM |  | CC1(C)OC(=O)C(c2ccc(F)cc2)=C1c1ccc2c(c1)NC(=O)CO2 |  |  | 
33 nM | 770 nM | 1600 nM | > 10000 nM |  | CCN1C(=O)C(c2ccc(F)cc2)=C(c2ccc3c(c2)NC(=O)CO3)C1C (configuration not stated) |  |  | 
 | 740 nM | 3800 nM | > 10000 nM |  | CC1OC(=O)C(c2ccc(F)cc2)=C1c1ccc2c(c1)NC(=O)CO2 (racemic) |  |  | 
68 nM | 400 nM | 2200 nM | > 10000 nM |  | CC1C(c2ccc3c(c2)NC(=O)CO3)=C(c2ccc(F)cc2)C(=O)N1C1CC1 (configuration not stated) |  |  | 
170 nM | 61 nM | 2100 nM | > 10000 nM |  | CC1C(c2ccc3c(c2)NC(=O)CO3)=C(c2ccc(F)cc2)C(=O)N1C (configuration not stated) |  |  | 
